The source made the active and inactive calls. The rule behind the calls is not given here.
Assays:
MDA-MB-231 [1] = assay: Antiproliferative activity against human MDA-MB-231 cells at 20 uM after 3 days by DAPI staining-based fluorescence microscopic method relative to control; assay type: functional
Outline: (§1)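 Controls were 0.5% DMSO (negative) and 1 μM doxorubicin (positive). Cells were fixed in 3.7% formaldehyde, stained with 0.4 μg mL–1 DAPI, and nuclei counted by automated fluorescence microscopy. Proliferation % and cell-loss % were calculated against a 24 h cell count and the DMSO 72 h count.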

MDA-MB-231 [2] = assay: Induction of nuclear morphological changes in human MDA-MB-231 cells assessed as nuclear fragmentation by Hoechst 33342 staining-based fluorescence microscopic method; assay type: functional, cell-based
Outline: (§2)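 Stained 60 min with 1 μg mL–1 Hoechst 33342 and 300 nM MitoTracker Deep Red in RPMI/10% FBS, then imaged by automated fluorescence microscopy. Mitochondrial mass taken as mean cytoplasmic MitoTracker intensity. Nuclear fragmentation index from an apoptosis image-analysis module.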

HCC38 [3] = assay: Cytotoxicity against human HCC38 cells at 20 uM after 3 days by DAPI staining-based fluorescence microscopic method relative to control; assay type: functional
MDA-MB-231 [4] = assay: Cell cycle arrest in human MDA-MB-231 cells assessed as accumulation at M phase at 25 uM after 72 hrs by pHH3 detection-based fluorescence microscopic method; assay type: functional
Outline: (§3)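 Cells exposed 72 h to 0.2–25 μM, then pulsed 30 min with 30 μM EdU. Fixed in 3.7% paraformaldehyde, permeabilised with 0.1% Triton X100. EdU click-labelled with AF488. Blocked in 3% BSA, then anti-pHH3 (S10) 1:250 and AF647 secondary with Hoechst. S and M phases scored by automated imaging cell-cycle module.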

T47D [5] = assay: Cytotoxicity against human T47D cells at 20 uM after 3 days by DAPI staining-based fluorescence microscopic method relative to control; assay type: functional
BT-549 [6] = assay: Cytotoxicity against human BT549 cells at 20 uM after 3 days by DAPI staining-based fluorescence microscopic method relative to control; assay type: functional
Hs-578T [7] = assay: Cytotoxicity against human Hs 578T cells at 20 uM after 3 days by DAPI staining-based fluorescence microscopic method relative to control; assay type: functional
SK-BR-3 = assay: Cytotoxicity against human SKBR3 cells at 20 uM after 3 days by DAPI staining-based fluorescence microscopic method relative to control; assay type: functional
MDA-MB-231 [8] = assay: Cytotoxicity against human MDA-MB-231 cells by MitoTracker Deep Red staining-based fluorescence microscopic method; assay type: functional, cell-based; outline: as §2
MDA-MB-231 [9] = assay: Cell cycle arrest in human MDA-MB-231 cells assessed as accumulation at S phase at 25 uM after 72 hrs by EdU incorporation-based fluorescence microscopic method; assay type: functional; outline: as §3
MDA-MB-231 [10] = assay: Antiproliferative activity against human MDA-MB-231 cells after 3 days by DAPI staining-based fluorescence microscopic method; assay type: functional, cell-based; conditions: MDA-MB-231, 72 h
Outline: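 Fixed in 3.7% formaldehyde, nuclei stained with 0.4 μg mL–1 DAPI, counted by automated fluorescence microscopy. Proliferation normalised to 0.5% DMSO and to 24 h cell count; IC50 from dose response.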

MDA-MB-231 [11] = assay: Induction of necrosis in human MDA-MB-231 cells at 40 uM after 24 hrs by acridine orange/ethidium bromide staining-based flow cytometric method; assay type: functional, cell-based
MDA-MB-231 [12] = assay: Induction of reactive oxygen species generation in human MDA-MB-231 cells at 6 uM after 3 hrs by H2DCFDA dye-based fluorescence microscopic method relative to control; assay type: functional
Outline: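 Exposed 3 or 24 h to 6 μM, with or without 3 mM N-acetyl-L-cysteine. Cells then loaded with 10 μM H2DCFDA for 30 min at 37 °C, washed with PBS, and fluorescence intensity read by automated fluorescence microscopy.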

MDA-MB-468 [13] = assay: Cytotoxicity against human MDA-MB-468 cells at 20 uM after 3 days by DAPI staining-based fluorescence microscopic method relative to control; assay type: functional
MCF7 [14] = assay: Cytotoxicity against human MCF7 cells at 20 uM after 3 days by DAPI staining-based fluorescence microscopic method relative to control; assay type: functional
MDA-MB-231 [15] = assay: Cytotoxicity against human MDA-MB-231 cells at 20 uM after 3 days by DAPI staining-based fluorescence microscopic method relative to control; assay type: functional
MDA-MB-231 [16] = assay: Induction of reactive oxygen species generation in human MDA-MB-231 cells at 20 uM after 24 hrs by H2DCFDA dye-based fluorescence microscopic method; assay type: functional, cell-based
Outline: (§4)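 MDA-MB-231 cells were exposed for 3 or 24 h, with or without 3 mM N-acetyl-L-cysteine. Intracellular ROS was probed with 10 μM H2DCFDA for 30 min at 37 °C. After a PBS wash, fluorescence intensity was quantified by automated fluorescence microscopy. Cells were grown at 37 °C, 5% CO2.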

MDA-MB-231 [17] = assay: Induction of reactive oxygen species generation in human MDA-MB-231 cells at 6 uM after 24 hrs by H2DCFDA dye-based fluorescence microscopic method; assay type: functional, cell-based; conditions: 20 uM, in the assay text read “at 20 uM” for “at 6 uM”; outline: as §4
MDA-MB-231 [18] = assay: Induction of reactive oxygen species generation in human MDA-MB-231 cells at 6 uM after 3 hrs in presence of N-acetyl-L-cysteine by H2DCFDA dye-based fluorescence microscopic method; assay type: functional, cell-based; conditions: 20 uM, in the assay text read “at 20 uM” for “at 6 uM”; outline: as §4
MCF7 [19] = assay: Cytotoxicity against human MCF7 cells at 0.5 uM after 3 days by DAPI staining-based fluorescence microscopic method relative to control; assay type: functional; conditions: in the assay text read “at 1 uM” for “at 0.5 uM”; outline: as §1
MDA-MB-231 [20] = assay: Cytotoxicity against human MDA-MB-231 cells at 0.5 uM after 3 days by DAPI staining-based fluorescence microscopic method relative to control; assay type: functional; conditions: in the assay text read “at 1 uM” for “at 0.5 uM”; outline: as §1
HCC38 [21] = assay: Cytotoxicity against human HCC38 cells at 0.5 uM after 3 days by DAPI staining-based fluorescence microscopic method relative to control; assay type: functional; conditions: in the assay text read “at 1 uM” for “at 0.5 uM”; outline: as §1
MDA-MB-468 [22] = assay: Cytotoxicity against human MDA-MB-468 cells at 0.5 uM after 3 days by DAPI staining-based fluorescence microscopic method relative to control; assay type: functional; conditions: in the assay text read “at 1 uM” for “at 0.5 uM”; outline: as §1
BT-549 [23] = assay: Cytotoxicity against human BT549 cells at 0.5 uM after 3 days by DAPI staining-based fluorescence microscopic method relative to control; assay type: functional; conditions: in the assay text read “at 1 uM” for “at 0.5 uM”; outline: as §1
HMEC = assay: Cytotoxicity against immortalized HMEC at 0.5 uM after 3 days by DAPI staining-based fluorescence microscopic method relative to control; assay type: cell-based; conditions: human, 72 h, 1 µM, in the assay text read “at 1 uM” for “at 0.5 uM”; outline: as §1
T47D [24] = assay: Cytotoxicity against human T47D cells at 0.5 uM after 3 days by DAPI staining-based fluorescence microscopic method relative to control; assay type: functional; conditions: in the assay text read “at 1 uM” for “at 0.5 uM”; outline: as §1
Hs-578T [25] = assay: Cytotoxicity against human Hs 578T cells at 0.5 uM after 3 days by DAPI staining-based fluorescence microscopic method relative to control; assay type: functional; conditions: in the assay text read “at 1 uM” for “at 0.5 uM”; outline: as §1

In the case of `O=C1C=CN(C(=O)/C=C/c2ccccc2)CC1`, the Activity (MDA-MB-231 [1]) is reported as 50%.
In the case of `COc1cc(/C=C/C(=O)N2CCC(=O)CC2)cc(OC)c1O`, the Activity (MDA-MB-231 [2]) is reported as “Active”, the Activity (HCC38 [3]) is reported as “>=15 - 80%” and the Activity (MDA-MB-231 [4]) is reported as “inactive”. The Activity (T47D [5]) was “>=15 - 80%”, the Activity (BT-549 [6]) was “>=15 - 80%” and the Activity (Hs-578T [7]) was “>=15 - 80%”. For the same compound, the Activity (SK-BR-3) was “>=15 - 80%”, the Activity (MDA-MB-231 [8]) was “Active” and the Activity (MDA-MB-231 [9]) was “inactive”. For the same compound, the IC50 (MDA-MB-231 [10]) was 6.6 µM, the Activity (MDA-MB-231 [11]) was “Active” and the Activity (MDA-MB-231 [12]) was 20%. The Activity (MDA-MB-468 [13]) was “>=15 - 80%”, the Activity (MCF7 [14]) was “>=15 - 80%” and the Activity (MDA-MB-231 [15]) was 60%.
`COc1cc(/C=C/C(=O)N2C=CC(=O)CC2)cc(OC)c1OC` was tested, and the Activity (MDA-MB-231 [1]) was 50%.
In the case of `COc1cc(CCC(=O)N2C=CC(=O)CC2)cc(OC)c1OC`, the Activity (MDA-MB-231 [1]) is reported as “inactive”.
In the case of `COc1cc(/C=C/C(=O)N2CCCCC2)cc(OC)c1O`, the Activity (MDA-MB-231 [16]) is reported as “inactive”, the Activity (MDA-MB-231 [2]) is reported as “inactive” and the Activity (MDA-MB-231 [8]) is reported as “inactive”. For the same compound, the Activity (MDA-MB-231 [17]) was “inactive” and the Activity (MDA-MB-231 [18]) was “inactive”.
For `COc1cccc2c1C(=O)c1c(O)c3c(c(O)c1C2=O)C[C@@](O)(C(=O)CO)C[C@@H]3O[C@H]1C[C@H](N)[C@H](O)[C@H](C)O1` [DOXORUBICIN], the Activity (MCF7 [19]) was 0.2 - 50%, the Activity (MDA-MB-231 [20]) was 0.2 - 50% and the Activity (HCC38 [21]) was 0.2 - 50%. The Activity (MDA-MB-468 [22]) was 0.2 - 50%, the Activity (BT-549 [23]) was 0.2 - 50% and the Activity (HMEC) was 23.9%. For the same compound, the Activity (T47D [24]) was 0.2 - 50% and the Activity (Hs-578T [25]) was 0.2 - 50%.
